Test results taken from ChEMBL document CHEMBL1147446, “Antagonists of human CCR5 receptor containing 4-(pyrazolyl)piperidine side chains. Part 3: SAR studies on the benzylpyrazole segment” (Bioorg Med Chem Lett, 2004).

Experiments:
HeLa [1] = experiment: Antiviral activities in a cell culture HIV-1 infectivity inhibition assay using HeLa cells plus 50% normal human serum; format: functional
[2] = target: C-C chemokine receptor type 5 (Homo sapiens, UniProt P51681); experiment: Inhibitory concentration for displacement of [125I]-MIP-1 alpha from recombinant human CC chemokine receptor 5 (CCR5) expressed in CHO cell; format: cell-based
C-C chemokine receptor type 5, sequence (P51681 whole entry): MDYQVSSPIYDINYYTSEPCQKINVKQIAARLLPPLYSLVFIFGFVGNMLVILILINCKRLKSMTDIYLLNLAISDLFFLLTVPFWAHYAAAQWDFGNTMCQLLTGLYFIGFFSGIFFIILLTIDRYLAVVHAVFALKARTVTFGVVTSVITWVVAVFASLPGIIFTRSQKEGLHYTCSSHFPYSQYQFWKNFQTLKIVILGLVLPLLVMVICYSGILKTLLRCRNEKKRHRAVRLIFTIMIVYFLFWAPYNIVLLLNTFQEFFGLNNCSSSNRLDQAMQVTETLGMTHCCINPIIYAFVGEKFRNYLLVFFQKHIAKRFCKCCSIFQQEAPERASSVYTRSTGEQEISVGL
Outline: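 Competitive binding to CCR5 on CHO cell membranes, read as displacement of [125I]-labeled MIP-1α. IC50 values are means of triplicate determinations. Standard errors were normally <15% within an assay. Assay-to-assay variation was within ±2-fold, judged from a standard compound.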

HeLa [3] = experiment: Antiviral activities in a cell culture HIV-1 infectivity inhibition assay using HeLa cells; format: functional; conditions: Homo sapiens

Structure (SMILES) | IC90 (HeLa [1]) [nM] | IC50 [2] [nM] | IC90 (HeLa [3]) [nM]
CCOc1cccc(Cc2cc(C3CCN(C[C@H]4CN([C@@H](C(=O)O)C(C)(C)C)C[C@@H]4c4cccc(F)c4)CC3)n(CC)n2)c1 | 100 | 0.4 | < 0.14
CCn1nc(Cc2ccc(Oc3ccccc3)cc2)cc1C1CCN(C[C@H]2CN([C@@H](C(=O)O)C(C)(C)C)C[C@@H]2c2cccc(F)c2)CC1 | 300 | 0.4 | 3.7
CCn1nc(Cc2ccc(OC(C)(C)C)cc2)cc1C1CCN(C[C@H]2CN([C@@H](C(=O)O)C(C)(C)C)C[C@@H]2c2cccc(F)c2)CC1 | 300 | 2 | 11
CCn1nc(Cc2ccc(O)cc2)cc1C1CCN(C[C@H]2CN([C@@H](C(=O)O)C(C)C)C[C@@H]2c2cccc(F)c2)CC1 | 33 | 0.6 | 1.2
CCn1nc(Cc2ccc(OC(C)(C)C)cc2)cc1C1CCN(C[C@H]2CN([C@@H](C(=O)O)C(C)C)C[C@@H]2c2cccc(F)c2)CC1 | 100 | 0.8 | < 0.14
CC[C@H](C)[C@H](C(=O)O)N1C[C@H](CN2CCC(c3cc(Cc4ccc(OC(C)C)cc4)nn3CC)CC2)[C@@H](c2cccc(F)c2)C1 | 33 | 0.8 | < 0.14
CC[C@@H](C)[C@H](C(=O)O)N1C[C@H](CN2CCC(c3cc(Cc4ccc(S(=O)(=O)c5ccccc5)cc4)nn3CC)CC2)[C@@H](c2cccc(F)c2)C1 | 33 | 1.1 | 0.4
CCCCOc1ccc(Cc2cc(C3CCN(C[C@H]4CN([C@@H](C(=O)O)[C@H](C)CC)C[C@@H]4c4cccc(F)c4)CC3)n(CC)n2)cc1 | 100 | 0.8 | 3.7
CCn1nc(CC2CCCCC2)cc1C1CCN(C[C@H]2CN([C@@H](C(=O)O)C(C)(C)C)C[C@@H]2c2cccc(F)c2)CC1 | 300 | 1.1 | 3.7
CCn1nc(Cc2ccc3c(c2)OCO3)cc1C1CCN(C[C@H]2CN([C@@H](C(=O)O)C(C)(C)C)C[C@@H]2c2cccc(F)c2)CC1 | 33 | 0.7 | < 0.14
CCn1nc(Cc2cccc(C#N)c2)cc1C1CCN(C[C@H]2CN([C@@H](C(=O)O)C(C)C)C[C@@H]2c2cccc(F)c2)CC1 | 100 | 1.7 | 3.7
CCn1nc(Cc2ccc(F)c(F)c2)cc1C1CCN(C[C@H]2CN([C@@H](C(=O)O)C(C)C)C[C@@H]2c2cccc(F)c2)CC1 | 300 | 1.1 | 3.7
CCn1nc(Cc2ccc(OC(F)F)cc2)cc1C1CCN(C[C@H]2CN([C@@H](C(=O)O)C(C)(C)C)C[C@@H]2c2cccc(F)c2)CC1 | 11 | 0.5 | < 0.14
CC[C@H](C)[C@H](C(=O)O)N1C[C@H](CN2CCC(c3cc(Cc4ccc(OC(F)F)cc4)nn3CC)CC2)[C@@H](c2cccc(F)c2)C1 | 11 | 0.3 | < 0.14
CCn1nc(Cc2cccc(C#N)c2)cc1C1CCN(C[C@H]2CN([C@@H](C(=O)O)C(C)(C)C)C[C@@H]2c2cccc(F)c2)CC1 | 11 | 1 | < 0.14
CCn1nc(Cc2ccc(OC)cc2)cc1C1CCN(C[C@H]2CN([C@@H](C(=O)O)C(C)(C)C)C[C@@H]2c2cccc(F)c2)CC1 | 33 | 1.5 | < 0.14
CCn1nc(Cc2cc(C(F)(F)F)cc(C(F)(F)F)c2)cc1C1CCN(C[C@H]2CN([C@@H](C(=O)O)C(C)(C)C)C[C@@H]2c2cccc(F)c2)CC1 | > 300 | 2.3 | 11
CC[C@@H](C)[C@H](C(=O)O)N1C[C@H](CN2CCC(c3cc(Cc4ccc5ccccc5c4)nn3CC)CC2)[C@@H](c2cccc(F)c2)C1 | 300 | 0.2 | < 0.14
CCCOc1ccc(Cc2cc(C3CCN(C[C@H]4CN([C@@H](C(=O)O)C5CCCCC5)C[C@@H]4c4cccc(F)c4)CC3)n(CC)n2)cc1 | 100 | 0.7 | 1.2
CC[C@H](C)[C@H](C(=O)O)N1C[C@H](CN2CCC(c3cc(Cc4ccc(C)cc4)nn3CC)CC2)[C@@H](c2cccc(F)c2)C1 | 11 | 0.3 | < 0.14

Structure (SMILES) | IC90 (HeLa [1]) [nM] | IC50 [2] [nM] | IC90 (HeLa [3]) [nM]
CC[C@@H](C)[C@H](C(=O)O)N1C[C@H](CN2CCC(c3cc(Cc4ccc(Oc5ccccc5)cc4)nn3CC)CC2)[C@@H](c2cccc(F)c2)C1 | 300 | 0.5 | 3.7
CCn1nc(Cc2ccc(S(=O)(=O)c3ccccc3)cc2)cc1C1CCN(C[C@H]2CN([C@@H](C(=O)O)C(C)(C)C)C[C@@H]2c2cccc(F)c2)CC1 | 3.7 | 1.1 | < 0.14
CCn1nc(Cc2ccc(C#N)cc2)cc1C1CCN(C[C@H]2CN([C@@H](C(=O)O)C(C)C)C[C@@H]2c2cccc(F)c2)CC1 | 100 | 3.1 | 1.2
CC[C@H](C)[C@H](C(=O)O)N1C[C@H](CN2CCC(c3cc(Cc4ccc(C#N)cc4)nn3CC)CC2)[C@@H](c2cccc(F)c2)C1 | 3.7 | 1.3 | < 0.14
CCn1nc(Cc2ccc(OC(F)(F)F)cc2)cc1C1CCN(C[C@H]2CN([C@@H](C(=O)O)C(C)(C)C)C[C@@H]2c2cccc(F)c2)CC1 | 100 | 0.6 | 1.2
CCn1nc(Cc2ccc(C(F)(F)F)cc2)cc1C1CCN(C[C@H]2CN([C@@H](C(=O)O)C3CCCCC3)C[C@@H]2c2cccc(F)c2)CC1 | 33 | 1.5 | 0.4
CCn1nc(CC2CCCCC2)cc1C1CCN(C[C@H]2CN([C@@H](C(=O)O)C(C)C)C[C@@H]2c2cccc(F)c2)CC1 | > 300 | 2.3 | 33
CCn1nc(Cc2cccc3ccccc23)cc1C1CCN(C[C@H]2CN([C@@H](C(=O)O)C(C)(C)C)C[C@@H]2c2cccc(F)c2)CC1 | 11 | 0.2 | < 0.14
CCn1nc(Cc2ccc(C(F)(F)F)cc2)cc1C1CCN(C[C@H]2CN([C@@H](C(=O)O)C(C)C)C[C@@H]2c2cccc(F)c2)CC1 | 100 | 2 | 3.7
CCn1nc(Cc2ccc(OC3CC3)cc2)cc1C1CCN(C[C@H]2CN([C@@H](C(=O)O)C3CCCCC3)C[C@@H]2c2cccc(F)c2)CC1 | 33 | 0.2 | < 0.14
CC[C@H](C)[C@H](C(=O)O)N1C[C@H](CN2CCC(c3cc(Cc4ccc(-c5ccccc5)cc4)nn3CC)CC2)[C@@H](c2cccc(F)c2)C1 | 33 | 0.3 | 0.4
CC[C@H](C)[C@H](C(=O)O)N1C[C@H](CN2CCC(c3cc(Cc4ccc(Oc5ccccc5)cc4)nn3CC)CC2)[C@@H](c2cccc(F)c2)C1 | 100 | 0.4 | 1.2
CCOc1ccc(Cc2cc(C3CCN(C[C@H]4CN([C@@H](C(=O)O)C5CCCCC5)C[C@@H]4c4cccc(F)c4)CC3)n(CC)n2)cc1 | 33 | 1 | < 0.14
CC[C@H](C)[C@H](C(=O)O)N1C[C@H](CN2CCC(c3cc(Cc4ccc(C(F)(F)F)cc4)nn3CC)CC2)[C@@H](c2cccc(F)c2)C1 | 33 | 0.5 | < 0.14
CC[C@@H](C)[C@H](C(=O)O)N1C[C@H](CN2CCC(c3cc(Cc4ccc(OCc5ccccc5)cc4)nn3CC)CC2)[C@@H](c2cccc(F)c2)C1 | 100 | 0.5 | 3.7
CCn1nc(Cc2cc(C(F)(F)F)cc(C(F)(F)F)c2)cc1C1CCN(C[C@H]2CN([C@@H](C(=O)O)C(C)C)C[C@@H]2c2cccc(F)c2)CC1 | > 300 | 3.2 | 100
CCn1nc(Cc2ccc(O)cc2)cc1C1CCN(C[C@H]2CN([C@@H](C(=O)O)C(C)(C)C)C[C@@H]2c2cccc(F)c2)CC1 | 11 | 1.1 | 0.4
CC[C@@H](C)[C@H](C(=O)O)N1C[C@H](CN2CCC(c3cc(Cc4cccc(CN)c4)nn3CC)CC2)[C@@H](c2cccc(F)c2)C1 | 33 | 2.7 | 3.7
CCn1nc(Cc2ccc(OC)c(C#N)c2)cc1C1CCN(C[C@H]2CN([C@@H](C(=O)O)C(C)(C)C)C[C@@H]2c2cccc(F)c2)CC1 | 33 | 0.9 | < 0.14
